Reference: ChEMBL document CHEMBL1121619, “Demethyl analogues of psychoactive methoxyphenalkylamines: synthesis and serotonin receptor affinities” (J Med Chem, 1980)

Assays:
[1] = target: Serotonin (5-HT) receptor; assay: (§1) Antagonistic activity of corresponding methoxy compound against serotonin 5-HT receptor; type: functional
[2] = target: T1, 5-hydroxytryptamine receptor 2B (Rattus norvegicus, UniProt P30994); assay: Antagonistic activity against 5-hydroxytryptamine 2B receptor obtained from rat stomach fundus preparation; type: functional, tissue-based; conditions: read-out: pA2 (converted)
[3] = target: T1, 5-hydroxytryptamine receptor 2B; assay: Antagonistic against 5-hydroxytryptamine 2B receptor; type: functional; conditions: read-out: pA2 (converted)
[4] = test system: Rattus norvegicus; assay: Compound was tested for its activity for maximal correct- drug lever responding at doses 2 mg/Kg in rat; Range 0-8%; type: functional
Procedure, shortened: (§2)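 Rats were trained in a two-lever drug discrimination procedure to tell 5-methoxy-N,N-dimethyltryptamine hydrogen oxalate (1.5 mg/kg) from saline. Each challenge dose was given to three to six rats, and the percentage of drug-lever responding was recorded.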

[5] = test system: Rattus norvegicus; assay: Compound was tested for its activity for maximal correct- drug lever responding at doses 5 mg/Kg in rat; Range 0-8%; type: functional; procedure, shortened: as §2
[6] = test system: Rattus norvegicus; assay: Compound was tested for its activity for maximal correct- drug lever responding at doses 3 mg/Kg in rat; Range 0-8%; type: functional; procedure, shortened: as §2
[7] = target: T1, 5-hydroxytryptamine receptor 2B; assay: as §1; type: functional; conditions: read-out: pA2 (converted)

T1 sequence (P30994 whole entry): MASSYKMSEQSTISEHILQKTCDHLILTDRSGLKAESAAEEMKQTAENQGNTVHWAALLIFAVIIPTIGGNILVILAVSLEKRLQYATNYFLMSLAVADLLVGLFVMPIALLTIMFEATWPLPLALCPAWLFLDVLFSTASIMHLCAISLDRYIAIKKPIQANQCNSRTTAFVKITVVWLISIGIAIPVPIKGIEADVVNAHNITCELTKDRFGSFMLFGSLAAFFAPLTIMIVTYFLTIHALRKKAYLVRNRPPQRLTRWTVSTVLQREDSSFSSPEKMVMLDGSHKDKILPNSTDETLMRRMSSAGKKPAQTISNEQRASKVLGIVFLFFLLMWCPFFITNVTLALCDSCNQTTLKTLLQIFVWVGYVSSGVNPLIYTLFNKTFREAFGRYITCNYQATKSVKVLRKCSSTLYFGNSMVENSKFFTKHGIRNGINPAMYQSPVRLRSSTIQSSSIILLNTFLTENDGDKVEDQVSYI

NCCc1ccccc1O
pA2 [1]: 5.52

COc1ccc(OCc2ccccc2)c(CCN(C)C)c1
Kb [2]: 3.63 µM
Kb [3]: 0.302 µM

COc1cc(CC(C)N)ccc1O (stereo not drawn) [3-O-METHYL-ALPHA-METHYLDOPAMINE]
Kb [2]: 6.46 µM
Kb [3]: 3.55 µM

COc1ccc(O)c(CC(C)N(C)C)c1 (centres undefined)
Kb [2]: 0.166 µM
Kb [3]: 0.316 µM

COc1ccc(CC(C)N)c(O)c1 (centres undefined)
Kb [3]: 2.51 µM

COc1cc(C)c(O)cc1CC(C)N (centres undefined)
Activity [4]: 0%
Kb [2]: 0.0123 µM
Activity [5]: 0%
Activity [6]: 0%
Kb [3]: 0.0759 µM

COc1ccc(CC(C)N)cc1O (centres undefined)
Kb [2]: 0.135 µM
Kb [3]: 3.55 µM

COc1ccc(O)c(CCN(C)C)c1
Kb [2]: 0.145 µM
Kb [3]: 0.302 µM

COc1ccc(O)c(CC(C)N)c1 (centres undefined)
Kb [2]: 0.1 µM
Kb [3]: 0.148 µM

NCCc1ccc(O)cc1 [TYRAMINE]
Kb [7]: 7.94 µM

COc1cc(CC(C)N)c(O)cc1C (centres undefined)
Kb [2]: 0.0363 µM
Kb [3]: 0.0759 µM

COc1ccc(O)c(CCN)c1
Kb [2]: 0.0794 µM
Kb [3]: 0.141 µM
